Measured values as given in ChEMBL document CHEMBL1147809, “Tumor-cell-targeted methionine-enkephalin analogues containing unnatural amino acids: design, synthesis, and in vitro antitumor activity” (2006).

Tests used:
Type in all cases: functional
[1] = tested on: HeLa; test: Antiproliferative activity against human HeLa cell line at 1000 uM relative to control
Procedure, shortened: (§1)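 Cells from ATCC grown as monolayers in DMEM with 10% FBS, 2 mM glutamine, penicillin/streptomycin, 37 °C, 5% CO2. Seeded at 2 × 10^4 cells/mL, and after 24 h the medium was replaced with fresh medium containing compound (water/10% DMSO stock, PBS working dilutions 10^-3 to 10^-6 M). Exposure was 72 h, then MTT read-out. Growth % = (A_peptide − A_blank)/(A_control − A_blank) × 100, with inhibition taken relative to untreated cells. Values are means of three experiments run in triplicate.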

[2] = tested on: HBL; test: Antiproliferative activity against human HBL cell line at 10 uM relative to control; procedure, shortened: as §1
[3] = tested on: Caco-2; test: Antiproliferative activity against human Caco-2 cell line at 10 uM relative to control; procedure, shortened: as §1
[4] = tested on: SW-620; test: Antiproliferative activity against human SW620 cell line at 1 uM relative to control; procedure, shortened: as §1
[5] = tested on: HEp-2; test: Antiproliferative activity against human HEp2 cell line at 100 uM relative to control; procedure, shortened: as §1
[6] = tested on: MCF7; test: Antiproliferative activity against human MCF7 cell line at 1000 uM relative to control; procedure, shortened: as §1
[7] = tested on: Caco-2; test: Antiproliferative activity against human Caco-2 cell line at 100 uM relative to control; procedure, shortened: as §1
[8] = tested on: HeLa; test: Antiproliferative activity against human HeLa cell line at 100 uM relative to control; procedure, shortened: as §1
[9] = tested on: HEp-2; test: Antiproliferative activity against human HEp2 cell line at 10 uM relative to control; procedure, shortened: as §1
[10] = tested on: HBL; test: Antiproliferative activity against human HBL cell line at 1 uM relative to control; procedure, shortened: as §1
[11] = tested on: SW-620; test: Antiproliferative activity against human SW620 cell line at 10 uM relative to control; procedure, shortened: as §1
[12] = tested on: HBL; test: Antiproliferative activity against human HBL cell line at 100 uM relative to control; procedure, shortened: as §1
[13] = tested on: MCF7; test: Antiproliferative activity against human MCF7 cell line at 100 uM relative to control; procedure, shortened: as §1
[14] = tested on: SW-620; test: Antiproliferative activity against human SW620 cell line at 1000 uM relative to control; procedure, shortened: as §1
[15] = tested on: MCF7; test: Antiproliferative activity against human MCF7 cell line at 1 uM relative to control; procedure, shortened: as §1
[16] = tested on: HT-29; test: Antiproliferative activity against human HT29 cell line at 10 uM relative to control; procedure, shortened: as §1
[17] = tested on: HEp-2; test: Antiproliferative activity against human HEp2 cell line at 1 uM relative to control; procedure, shortened: as §1
[18] = tested on: Caco-2; test: Antiproliferative activity against human Caco-2 cell line at 1000 uM relative to control; procedure, shortened: as §1
[19] = tested on: HeLa; test: Antiproliferative activity against human HeLa cell line at 10 uM relative to control; procedure, shortened: as §1
[20] = tested on: HBL; test: Antiproliferative activity against human HBL cell line at 1000 uM relative to control; procedure, shortened: as §1
[21] = tested on: MCF7; test: Antiproliferative activity against human MCF7 cell line at 10 uM relative to control
Procedure, shortened: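 MTT assay on monolayer cells grown in DMEM with 10% FBS, 2 mM glutamine, penicillin and streptomycin, at 37 °C in 5% CO2. Cells were plated at 2 × 10^4 cells/mL on day 0. After 24 h the medium was replaced with fresh medium containing compound (working dilutions in PBS from 10% DMSO/water stock), then incubated 72 h. Percent growth inhibition was calculated against untreated cells after blank subtraction. Values are means of three experiments run in triplicate.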

[22] = tested on: HT-29; test: Antiproliferative activity against human HT29 cell line at 100 uM relative to control; procedure, shortened: as §1
[23] = tested on: HEp-2; test: Antiproliferative activity against human HEp2 cell line at 1000 uM relative to control; procedure, shortened: as §1
[24] = tested on: SW-620; test: Antiproliferative activity against human SW620 cell line at 100 uM relative to control; procedure, shortened: as §1
[25] = tested on: Caco-2; test: Antiproliferative activity against human Caco-2 cell line at 1 uM relative to control; procedure, shortened: as §1
[26] = tested on: HT-29; test: Antiproliferative activity against human HT29 cell line at 1 uM relative to control; procedure, shortened: as §1
[27] = tested on: HeLa; test: Antiproliferative activity against human HeLa cell line at 1 uM relative to control; procedure, shortened: as §1
[28] = tested on: HT-29; test: Antiproliferative activity against human HT29 cell line at 1000 uM relative to control; procedure, shortened: as §1

Q: Which results are given for `N[C@@H](Cc1ccc(O)cc1)C(=O)N[C@@H](C(=O)O)C1C2CC3CC(C2)CC1C3` (stereo partly specified)?
A: inhibition at 1000 µM [1]: 20.5%; inhibition at 10 µM [2]: 4.7%; inhibition at 10 µM [3]: 21.4%; inhibition at 1 µM [4]: 10.7%; inhibition at 100 µM [5]: 1.9%; inhibition at 1000 µM [6]: 18.7%; inhibition at 100 µM [7]: 17.5%; inhibition at 100 µM [8]: 11%; inhibition at 10 µM [9]: 4.9%; inhibition at 1 µM [10]: 3%; inhibition at 10 µM [11]: 10%; inhibition at 100 µM [12]: 2.7%; inhibition at 100 µM [13]: 7.7%; inhibition at 1000 µM [14]: 18.7%; inhibition at 1 µM [15]: 1.6%; inhibition at 10 µM [16]: 8.3%; inhibition at 1 µM [17]: 8.5%; inhibition at 1000 µM [18]: 16%; inhibition at 10 µM [19]: 17.1%; inhibition at 1000 µM [20]: 7.3%; inhibition at 10 µM [21]: 2.6%; inhibition at 100 µM [22]: 10.5%; inhibition at 1000 µM [23]: 16.2%; inhibition at 100 µM [24]: 9.4%; inhibition at 1 µM [25]: 22.2%; inhibition at 1 µM [26]: 0.7%; inhibition at 1 µM [27]: 7.2%; inhibition at 1000 µM [28]: 21.8%

Q: Which inhibition at 1000 µM [1] does the source give for `CSCC[C@H](NC(=O)[C@H](Cc1ccccc1)NC(=O)CNC(=O)CNC(=O)[C@@H](N)Cc1ccc(O)cc1)C(=O)O` here?
A: Its inhibition at 1000 µM is 22.3%.

Q: And the inhibition at 10 µM [2]?
A: Its inhibition at 10 µM is 1%.

Q: What about the inhibition at 10 µM [3] of the same compound?
A: The inhibition at 10 µM was 6.4%.

Q: What about the inhibition at 1 µM [4] of the same compound?
A: The inhibition at 1 µM was 18.9%.

Q: And the inhibition at 100 µM [5]?
A: Its inhibition at 100 µM is 2.4%.

Q: And the inhibition at 1000 µM [6]?
A: The inhibition at 1000 µM was 15.4%.

Q: And the inhibition at 100 µM [7]?
A: Its inhibition at 100 µM is 8.4%.

Q: And the inhibition at 100 µM [8]?
A: Its inhibition at 100 µM is 12%.

Q: And the inhibition at 10 µM [9]?
A: Its inhibition at 10 µM is 4.5%.

Q: And the inhibition at 1 µM [10]?
A: Its inhibition at 1 µM is 0.4%.

Q: What about the inhibition at 10 µM [11] of the same compound?
A: Its inhibition at 10 µM is 12.7%.

Q: What about the inhibition at 100 µM [12] of the same compound?
A: The inhibition at 100 µM was 4.5%.

Q: And the inhibition at 100 µM [13]?
A: Its inhibition at 100 µM is 7.6%.

Q: What about the inhibition at 1000 µM [14] of the same compound?
A: Its inhibition at 1000 µM is 19.1%.

Q: And the inhibition at 1 µM [15]?
A: The inhibition at 1 µM was 3.6%.

Q: What about the inhibition at 10 µM [16] of the same compound?
A: The inhibition at 10 µM was 15.9%.

Q: What about the inhibition at 1 µM [17] of the same compound?
A: The inhibition at 1 µM was 5.2%.

Q: What about the inhibition at 1000 µM [18] of the same compound?
A: The inhibition at 1000 µM was 3.2%.

Q: And the inhibition at 10 µM [19]?
A: The inhibition at 10 µM was 11.4%.

Q: And the inhibition at 1000 µM [20]?
A: Its inhibition at 1000 µM is 10.8%.

Q: And the inhibition at 10 µM [21]?
A: The inhibition at 10 µM was 4.1%.

Q: What about the inhibition at 100 µM [22] of the same compound?
A: The inhibition at 100 µM was 16.1%.

Q: And the inhibition at 1000 µM [23]?
A: Its inhibition at 1000 µM is 3.3%.

Q: What about the inhibition at 100 µM [24] of the same compound?
A: Its inhibition at 100 µM is 15.3%.

Q: And the inhibition at 1 µM [25]?
A: Its inhibition at 1 µM is 4.2%.

Q: And the inhibition at 1 µM [26]?
A: Its inhibition at 1 µM is 14%.

Q: What about the inhibition at 1 µM [27] of the same compound?
A: The inhibition at 1 µM was 2.3%.

Q: And the inhibition at 1000 µM [28]?
A: Its inhibition at 1000 µM is 19.3%.
